Reference: ChEMBL document CHEMBL3108780, “Synthesis, characterization, cytotoxicity and antibacterial activity of an anthracenyl-linked bis(pyrazolyl)methane ligand and its zinc(II) complexes” (Eur J Med Chem, 2014)
Values after ≈ are worked out from the molar mass of the structure shown.

Assays:
Huh-7 = assay: Cytotoxicity against human HuH7 cells after 48 hrs by MTT assay; type: functional, cell-based; details: Huh-7, 48 h
Summary of the method: (§1)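 Cells seeded at 2 × 10^4 cells/mL, preincubated 24 h at 37 °C, 5% CO2. Compounds from DMSO mother solutions diluted in complete medium (DMSO ≤0.1%), added at pre-set concentrations with 5-fluorouracil and cisplatin as references. 48 h exposure, then MTT (2.5 mg/mL in PBS) 4 h, SDS/isobutanol/HCl solubilisation overnight, OD 570 nm. Triplicate wells, assays repeated ≥3 times; IC50.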

Bacillus spizizenii = assay: Antibacterial activity against Bacillus subtilis ATCC 6633 after 24 hrs by MTT assay; type: functional; details: ATCC 6633, 24 h
Summary of the method: (§2)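 Broth microdilution per CLSI; compounds dissolved in DMSO (stock […]) and serially diluted in sterilized liquid medium (50% v/v DMSO in PBS). Inoculum about 10^5 cfu/mL, incubated 37 °C for 24 h. Growth read colorimetrically with MTT dye, OD at 550 nm; MIC50 determined.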

MDA-MB-435 = assay: Cytotoxicity against human MDA-MB-435 cells after 48 hrs by MTT assay; type: functional, cell-based; details: MDA-MB-435, 48 h; summary of the method: as §1
A549 = assay: Cytotoxicity against human A549 cells after 48 hrs by MTT assay; type: functional, cell-based; details: A549, 48 h; summary of the method: as §1
Pseudomonas putida = assay: Antibacterial activity against Pseudomonas putida ATCC 49128 after 24 hrs by MTT assay; type: functional; details: ATCC 49128, 24 h; summary of the method: as §2
Staphylococcus aureus = assay: Antibacterial activity against Staphylococcus aureus ATCC 25923 after 24 hrs by MTT assay; type: functional; details: ATCC 25923, 24 h; summary of the method: as §2
Escherichia coli = assay: Antibacterial activity against Escherichia coli ATCC 35218 after 24 hrs by MTT assay; type: functional; details: ATCC 35218, 24 h; summary of the method: as §2

| Compound | IC50 (Huh-7) | MIC50 (Bacillus spizizenii) | IC50 (MDA-MB-435) | IC50 (A549) | MIC50 (Pseudomonas putida) | MIC50 (Staphylococcus aureus) | MIC50 (Escherichia coli) |
| --- | --- | --- | --- | --- | --- | --- | --- |
| c1ccc2c(C(n3cccn3)n3cccn3)c3ccccc3cc2c1 | 28 µg/mL (≈ 86.2 µM) | 3.26 µg/mL (≈ 10 µM) | 23.8 µg/mL (≈ 73.3 µM) | 9.77 µg/mL (≈ 30.1 µM) | 1.54 µg/mL (≈ 4.76 µM) | 2.13 µg/mL (≈ 6.57 µM) | 4.8 µg/mL (≈ 14.8 µM) |
| O=c1[nH]cc(F)c(=O)[nH]1 [FLUOROURACIL] | 20 µg/mL (≈ 154 µM) | – | 25.6 µg/mL (≈ 197 µM) | 24.9 µg/mL (≈ 191 µM) | – | – | – |
| O=C(N[C@H](CO)[C@H](O)c1ccc([N+](=O)[O-])cc1)C(Cl)Cl [CHLORAMPHENICOL] | – | 1.25 µg/mL (≈ 3.88 µM) | – | – | 0.182 µg/mL (≈ 0.563 µM) | 0.499 µg/mL (≈ 1.54 µM) | 3.04 µg/mL (≈ 9.41 µM) |
